Activity calls are given as the source filed them. No cut-off for these calls is given here.
Tests used:
[1] = Phototoxicity in 2.5 J/cm'2 UV-A irradiated human NCTC-2544 cells after 72 hrs by MTT assay; type: functional, cell-based; details: NCTC-2544, light or radiation study
How it was run: (§1)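 HL-60 and Jurkat (8×10³/well, RPMI-1640) and MCF-7, LoVo, NCTC-2544 (5×10³/well; DMEM or Ham's F12) preincubated 18 h at 37 °C, 5% CO₂. Compound in DMSO diluted in HBSS pH 7.2, 30 min at 37 °C, then UV-A at 2.5 or 3.75 J/cm². Medium replaced, 72 h incubation, MTT read-out. IC50 as mean ± SEM of three experiments.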

HL-60 [2] = test: Phototoxicity in 2.5 J/cm'2 UV-A irradiated human HL60 cells after 72 hrs by MTT assay; type: functional, cell-based; details: HL-60, light or radiation study; how it was run: as §1
Jurkat [3] = test: Phototoxicity in 2.5 J/cm'2 UV-A irradiated human Jurkat cells after 72 hrs by MTT assay; type: functional, cell-based; details: light or radiation study; how it was run: as §1
[4] = Phototoxicity in 3.75 J/cm'2 UV-A irradiated human NCTC-2544 cells after 72 hrs by MTT assay; type: functional, cell-based; details: NCTC-2544, light or radiation study
How it was run: (§2)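 Seeded at 5 × 10³ cells/well with 10% FBS: MCF-7 and NCTC-2544 in DMEM, LoVo in Ham's F12. Pre-incubated 18 h at 37 °C, 5% CO2. Compound (DMSO stock diluted in HBSS pH 7.2) was applied for 30 min at 37 °C, then UV-A irradiation (mainly 365 nm, 4.0 mW/cm²). Medium was restored for 72 h before MTT. IC50 is the mean ± SEM of three experiences.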

Jurkat [5] = test: Phototoxicity in 3.75 J/cm'2 UV-A irradiated human Jurkat cells after 72 hrs by MTT assay; type: functional, cell-based; details: light or radiation study
How it was run: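 Jurkat cells (8 × 10³/well) in RPMI-1640 with 10% FBS, held 18 h at 37 °C, 5% CO2. Compound stock in DMSO was diluted in HBSS pH 7.2 and added for 30 min at 37 °C. Cells were UV-A irradiated (lamp mainly 365 nm, 4.0 mW/cm²), then returned to medium for 72 h. MTT readout. IC50 is the mean ± SEM of three experiences.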

MCF7 [6] = test: Phototoxicity in 3.75 J/cm'2 UV-A irradiated human MCF7 cells after 72 hrs by MTT assay; type: functional, cell-based; details: MCF7, light or radiation study; how it was run: as §2
[7] = Photodegradation of the compound in DMSO assessed as formation of photoproducts at 20 uM at 1.3 to 14.3 J/cm'2 UV-A irradiation; type: physicochemical
How it was run: (§3)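 Compound solutions at 20 μM in DMSO exposed to increasing UV-A doses (HPW 125 lamps, mainly 365 nm, 4.0 mW cm⁻²). Absorption spectra recorded after each dose; isosbestic points noted.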

LoVo [8] = test: Phototoxicity in 3.75 J/cm'2 UV-A irradiated human LoVo cells after 72 hrs by MTT assay; type: functional, cell-based; details: light or radiation study; how it was run: as §2
MCF7 [9] = test: Phototoxicity in 2.5 J/cm'2 UV-A irradiated human MCF7 cells after 72 hrs by MTT assay; type: functional, cell-based; details: MCF7, light or radiation study; how it was run: as §1
HL-60 [10] = test: Phototoxicity in 3.75 J/cm'2 UV-A irradiated human HL60 cells after 72 hrs by MTT assay; type: functional, cell-based; details: HL-60, light or radiation study; how it was run: as §1
LoVo [11] = test: Phototoxicity in 2.5 J/cm'2 UV-A irradiated human LoVo cells after 72 hrs by MTT assay; type: functional, cell-based; details: light or radiation study; how it was run: as §1
Jurkat [12] = test: Induction of apoptosis in UV-A irradiated human Jurkat cells assessed as loss of mitochondrial membrane potential after 6 hrs by cytofluorimetric analysis; type: functional, cell-based
How it was run: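 Jurkat cells 6, 12 and 24 h after UV-A (2.5 J/cm²) with compound, resuspended in HBSS with JC-1 (1 μg/ml). Green (FL1) and orange (FL2) fluorescence collected by flow cytometry, ≥10000 events; cells with monomeric JC-1 counted as collapsed potential. Mean ± SEM of three experiments.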

Jurkat [13] = test: Cell cycle arrest in UV-A irradiated human Jurkat cells assessed as accumulation at G1 phase at 10 uM after 24 hrs by propidium iodide based flow cytometry (reference value: 64.4 %); type: functional
How it was run: (§4)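 Exponentially growing Jurkat cells (5×10^5) irradiated with UV-A (365 nm lamp, 2.5 J/cm²) in presence of compound. After 24 h: fixed in ice-cold 70% ethanol, lysed with RNAse A, stained with PI (10 µg/ml), analysed by flow cytometry. Phases calculated on living cells; subG1 is hypodiploid DNA peak.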

Jurkat [14] = test: Cell cycle arrest in UV-A irradiated human Jurkat cells assessed as accumulation at G2/M phase at 10 uM after 24 hrs by propidium iodide based flow cytometry (reference value: 10.3 %); type: functional; how it was run: as §4
Nucleic Acid [15] = test: Binding affinity to salmon testes DNA at drug/DNA ratio of 0.02 by linear dichroism analysis; type: nucleic-acid assay; details: Salmonidae
How it was run: (§5)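 Flow linear dichroism in 10 mM phosphate buffer pH 7.2. Samples oriented in a rotating cylindrical cuvette (0.14 cm path, 800 rpm) at several drug/DNA ratios.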

Jurkat [16] = test: Cell cycle arrest in UV-A irradiated human Jurkat cells assessed as accumulation at G1 phase at 5 uM after 24 hrs by propidium iodide based flow cytometry (reference value: 64.4 %); type: functional; how it was run: as §4
Jurkat [17] = test: Cell cycle arrest in UV-A irradiated human Jurkat cells assessed as accumulation at Sub G1 phase at 10 uM after 24 hrs by propidium iodide based flow cytometry (reference value: 0.1 %); type: functional; how it was run: as §4
Nucleic Acid [18] = test: Binding affinity to salmon testes DNA at drug/DNA ratio of 0.01 by linear dichroism analysis; type: nucleic-acid assay; details: Salmonidae; how it was run: as §5
Jurkat [19] = test: Induction of apoptosis in UV-A irradiated human Jurkat cells assessed as increase in number of damaged lysosomes at 5 to 10 uM by acridine orange-based flow cytometry; type: functional, cell-based
How it was run: (§6)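 Lysosomal stability in Jurkat cells 6, 12 and 24 h after UV-A (2.5 J/cm²) with compound. Cells resuspended in RPMI-1640 with 1 µM acridine orange; flow cytometry, excitation 488 nm, emission in FL3. Mean ± SEM of three experiments.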

Jurkat [20] = test: Cell cycle arrest in UV-A irradiated human Jurkat cells assessed as accumulation at S phase at 5 uM after 24 hrs by propidium iodide based flow cytometry (reference value: 25.3 %); type: functional; how it was run: as §4
Jurkat [21] = test: Induction of apoptosis in UV-A irradiated human Jurkat cells assessed as increase in number of damaged lysosomes after 6 to 24 hrs by acridine orange- based flow cytometry; type: functional, cell-based; how it was run: as §6
Nucleic Acid [22] = test: Binding affinity to salmon testes DNA at 10 uM by fluorescence titration; type: nucleic-acid assay; details: Salmonidae
How it was run: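 Fluorimetric titration of compound (10 μM) with increasing stDNA (0 to 100 μM) in 10 mM phosphate buffer pH 7.2; quenching of compound fluorescence monitored.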

Jurkat [23] = test: Cell cycle arrest in UV-A irradiated human Jurkat cells assessed as accumulation at S phase at 10 uM after 24 hrs by propidium iodide based flow cytometry (reference value: 25.3 %); type: functional; how it was run: as §4
Jurkat [24] = test: Induction of lipid peroxidation in 2.5 J/cm'2 UV-A irradiated human Jurkat cells assessed as increase in TBARS formation after 24 hrs by thiobarbituric acid assay; type: functional, cell-based
How it was run: (§7)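 Lipid peroxidation measured as MDA–thiobarbituric acid adducts, with BHT added to samples; calibrated to a 1,1,3,3-tetraethoxypropane standard curve; protein by Peterson method.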

Nucleic Acid [25] = test: Binding affinity to salmon testes DNA at drug/DNA ratio of 0.03 by linear dichroism analysis; type: nucleic-acid assay; details: Salmonidae; how it was run: as §5
Jurkat [26] = test: Cell cycle arrest in UV-A irradiated human Jurkat cells assessed as accumulation at Sub G1 phase at 5 uM after 24 hrs by propidium iodide based flow cytometry (reference value: 0.1 %); type: functional; how it was run: as §4
Jurkat [27] = test: Induction of lipid peroxidation in 3.75 J/cm'2 UV-A irradiated human Jurkat cells assessed as increase in TBARS formation after 24 hrs by thiobarbituric acid assay; type: functional, cell-based; how it was run: as §7
Jurkat [28] = test: Cell cycle arrest in UV-A irradiated human Jurkat cells assessed as accumulation at G2/M phase at 5 uM after 24 hrs by propidium iodide based flow cytometry (reference value: 10.3 %); type: functional; how it was run: as §4
[29] = Photodegradation of the compound in DMSO assessed as formation of photoproducts at 20 uM at 1.3 to 15.2 J/cm'2 UV-A irradiation; type: physicochemical; how it was run: as §3

Structure (SMILES) | IC50 [1] [µM] | IC50 (HL-60 [2]) [µM] | IC50 (Jurkat [3]) [µM] | IC50 [4] [µM] | IC50 (Jurkat [5]) [µM] | IC50 (MCF7 [6]) [µM] | IC50 (LoVo [8]) [µM] | IC50 (MCF7 [9]) [µM] | IC50 (HL-60 [10]) [µM] | IC50 (LoVo [11]) [µM] | also measured
Cc1c2c(cn1Cc1ccccc1)CCc1cc(S(=O)(=O)c3ccccc3)c(=O)[nH]c1-2 | > 20 | 4 | 13 | 14.4 | 3 | 7.7 | > 20 | > 20 | 2.5 | > 20 | Stability [7]: Unstable
CCOC(=O)c1c2c(c(C)n1Cc1ccccc1)-c1[nH]c(=O)c(S(=O)(=O)c3ccccc3)cc1CC2 | 4 | 1.2 | 2.9 | 2.5 | 1.9 | 1.4 | 2.3 | 3.3 | 0.8 | 4 | Activity (Jurkat [12]): Active; Activity (Jurkat [13]): 44.8%; Activity (Jurkat [14]): 0.8%; Activity (Nucleic Acid [15]): inactive; Activity (Jurkat [16]): 53.8%; Activity (Jurkat [17]): 12.5%; Activity (Nucleic Acid [18]): inactive; Activity (Jurkat [19]): Active; Activity (Jurkat [20]): 41.8%; Activity (Jurkat [21]): Active; Activity (Nucleic Acid [22]): inactive; Activity (Jurkat [23]): 54.4%; Activity (Jurkat [24]): Dose-dependent effect; Activity (Nucleic Acid [25]): inactive; Activity (Jurkat [26]): 3.8%; Activity (Jurkat [27]): Dose-dependent effect; Activity (Jurkat [28]): 4.4%
O=c1[nH]c2c(cc1S(=O)(=O)c1ccccc1)CCc1cn(Cc3ccccc3)cc1-2 | > 20 | > 20 | > 20 | > 20 | > 20 | > 20 | > 20 | > 20 | 14.5 | > 20 | –
COc1nc2c(cc1S(=O)(=O)c1ccccc1)CCc1cn(C)cc1-2 | 4.9 | 1.6 | 1 | 1.1 | 0.2 | 2 | 0.9 | 2.5 | 0.9 | 1.9 | Stability [29]: Unstable; Activity (Jurkat [13]): 40.1%; Activity (Jurkat [14]): 9.5%; Activity (Nucleic Acid [15]): inactive; Activity (Jurkat [16]): 49.6%; Activity (Jurkat [17]): 15.9%; Activity (Nucleic Acid [18]): inactive; Activity (Jurkat [20]): 45.4%; Activity (Nucleic Acid [22]): inactive; Activity (Jurkat [23]): 50.4%; Activity (Jurkat [24]): Dose-dependent effect; Activity (Nucleic Acid [25]): inactive; Activity (Jurkat [26]): 4%; Activity (Jurkat [27]): Dose-dependent effect; Activity (Jurkat [28]): 5%
Cn1cc2c(c1)-c1[nH]c(=O)c(S(=O)(=O)c3ccccc3)cc1CC2 | > 20 | > 20 | > 20 | > 20 | > 20 | > 20 | > 20 | > 20 | 5.6 | > 20 | –
COc1nc2c(cc1S(=O)(=O)c1ccccc1)CCc1cn(Cc3ccccc3)cc1-2 | 15.3 | 8.3 | 8.5 | 9.6 | 6.3 | 7.5 | 8.7 | 10 | 7.3 | 9.9 | –
Cc1c2c(c(C(=O)O)n1Cc1ccccc1)CCc1cc(S(=O)(=O)c3ccccc3)c(=O)[nH]c1-2 | > 20 | > 20 | > 20 | > 20 | > 20 | > 20 | > 20 | > 20 | > 20 | > 20 | –
